# Test results reported in ChEMBL document CHEMBL1122747, “Potential antitumor agents. 42. Structure-activity relationships for acridine-substituted dimethyl phosphoramidate derivatives of 9-anilinoacridine” (J Med Chem, 1984).
# Experiments:
# [1] = Lipophilicity (Rm) (liquid chromatography); format: physicochemical
# Summary of the method: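 Rm is measured for drug cations at pH 2 by liquid-liquid chromatography on a cellulose support.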
# [2] = Binding affinity towards poly[d(A-T)] (fluorometric method); format: ADME
# Summary of the method: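 Log R for binding to poly[d(A-T)] measured fluorometrically, corrected for quenching.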
# [3] = system: L1210; assay: In vitro test for 50% reduction of cell number (of control) after 70 hr incubation with cultures of murine L1210 leukemia cells; format: functional; details: Mus musculus, L1210, 70 h; read-out: ID50 (the source's name)
# [4] = system: P388; assay: Dose of drug needed to provide a percentage increase in life span of tumor-bearing mice in vivo of […]% compared to untreated controls after inoculation of 10e6 P388 leukemia cells; h=ILS of >50% could not be obtained at any dose level; format: functional, organism-based; details: Mus musculus
# [5] = system: P388; assay: Tumor cell selectivity (ILSmax values) was evaluated in vivo for the percentage increase in life span of treated animals over that of P388 tumor bearing untreated control animals; h=ILS of >20% could not be obtained at any dose level; format: functional, organism-based; details: Mus musculus
# Summary of the method: (§1)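 F1 (DBA/2J × C57BlJ) mice, 19-21 g, either sex, inoculated with 10^6 P388 leukemia cells on day 0. Drug given ip in 0.1 mL 30% aqueous ethanol on days 1, 5 and 9, as a solution or, at highest doses, as a sonicated suspension. Doses stepped down from a toxic level at 0.67-fold intervals. Groups of six mice; ILS relative to 20-30 controls. OD is the highest nonacutely toxic daily dose.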
# [6] = system: P388; assay: In vivo inhibition of P388 in mice for optimal (highest nonacutely toxic) dose (OD); format: functional, Mus musculus; summary of the method: as §1
# [7] = system: P388; assay: Tumor cell selectivity (ILSmax values) was evaluated in vivo for the percentage increase in life span of treated animals over that of P388 tumor bearing untreated control animals; h=ILS of >50% could not be obtained at any dose level; format: functional, organism-based; details: Mus musculus; summary of the method: as §1
# [8] = system: P388; assay: In vivo tumor cell selectivity (ILSmax values)for percentage increase in life span of treated animals over that of P388 tumor bearing untreated control animals; format: functional, Mus musculus
SMILES,Rm [1],Log K [2],IC50 [3] [nM],D50 [4],Activity [5],OD [6] [mg/kg/day],Activity [7],Activity [8] [%]
COc1ccc2nc3ccccc3c(Nc3ccc(NS(C)(=O)=O)cc3)c2c1,-0.04,6,2500,ILS not obtained,ILS not obtained,150,,
COP(=O)(Nc1ccc(Nc2c3ccccc3nc3ccc(Cl)cc23)cc1)OC,0.37,6.17,900,ILS not obtained,,100,ILS not obtained,
Cc1ccc2nc3ccccc3c(Nc3ccc(NS(C)(=O)=O)cc3)c2c1,0.14,5.7,680,ILS not obtained,,100,,39
COP(=O)(Nc1ccc(Nc2c3ccccc3nc3cc([N+](=O)[O-])ccc23)cc1)OC,0.14,6.73,74,ILS not obtained,,8.9,,22
COc1cc(NP(=O)(OC)OC)ccc1Nc1c2ccccc2nc2ccc(C)cc12,0.55,5.28,985,ILS not obtained,,30,,25
CS(=O)(=O)Nc1ccc(Nc2c3ccccc3nc3cc(S(C)(=O)=O)ccc23)cc1,-0.2,5.3,> 2200,ILS not obtained,,150,ILS not obtained,
COP(=O)(Nc1ccc(Nc2c3ccccc3nc3ccc(C)cc23)cc1)OC,0.43,6.09,286,ILS not obtained,,20,,36
CNC(=O)c1cccc2c(Nc3ccc(NS(C)(=O)=O)cc3)c3ccccc3nc12,-0.1,6.22,245,ILS not obtained,,150,,41
CS(=O)(=O)Nc1ccc(Nc2c3ccccc3nc3ccc(Cl)cc23)cc1,0.15,5.62,3800,ILS not obtained,,150,ILS not obtained,
COc1ccc2nc3ccccc3c(Nc3ccc(NP(=O)(OC)OC)cc3)c2c1,0.29,6.25,920,ILS not obtained,,45,,38
CS(=O)(=O)Nc1ccc(Nc2c3ccccc3nc3cc(Br)ccc23)cc1,0.16,6.93,16,ILS not obtained,,100,,33
